Measured values reported in ChEMBL document CHEMBL1671784 (J Med Chem, 2011).
pKi: −log10 of the molar value. Activity calls are given as the source filed them.

Experiments:
[1] = species: Rattus norvegicus; settings: Sprague-Dawley, at 426 nmol/kg
[2] = species: Rattus norvegicus; settings: Sprague-Dawley, at 426 nmol/kg; remark: listed apart in the source
[3] = tested on: Rattus norvegicus; test: Antinociceptive activity in sc dosed Sprague-Dawley rat assessed as thermal-stimulus induced tail flick latency after 0.5 hrs; assay type: functional
[4] = tested on: Rattus norvegicus; test: Antinociceptive activity in sc dosed Sprague-Dawley rat assessed as thermal-stimulus induced tail flick latency after 1 hrs; assay type: functional
[5] = tested on: Rattus norvegicus; test: Antinociceptive activity in sc dosed Sprague-Dawley rat assessed as thermal-stimulus induced tail flick latency after 2 hrs; assay type: functional
[6] = tested on: Rattus norvegicus; test: Antinociceptive activity in Sprague-Dawley rat inflammatory model assessed as paw withdrawal latency at 183 nmol/kg, sc administered post carrageenan challenge; assay type: functional, organism-based
[7] = tested on: Rattus norvegicus; test: Antinociceptive activity in sc dosed Sprague-Dawley rat assessed as thermal-stimulus induced tail flick latency after 3 hrs; assay type: functional
[8] = tested on: Rattus norvegicus; test: Antinociceptive activity in sc dosed Sprague-Dawley rat assessed as thermal-stimulus induced tail flick latency relative to morphine; assay type: functional
[9] = biological target: Mu-type opioid receptor (Rattus norvegicus, UniProt P33535); test: Displacement of [3H]DAMGO from mu opioid receptor in Sprague-Dawley rat brain membrane by liquid scintillation counting; assay type: cell membranes
Mu-type opioid receptor, sequence (P33535 whole entry): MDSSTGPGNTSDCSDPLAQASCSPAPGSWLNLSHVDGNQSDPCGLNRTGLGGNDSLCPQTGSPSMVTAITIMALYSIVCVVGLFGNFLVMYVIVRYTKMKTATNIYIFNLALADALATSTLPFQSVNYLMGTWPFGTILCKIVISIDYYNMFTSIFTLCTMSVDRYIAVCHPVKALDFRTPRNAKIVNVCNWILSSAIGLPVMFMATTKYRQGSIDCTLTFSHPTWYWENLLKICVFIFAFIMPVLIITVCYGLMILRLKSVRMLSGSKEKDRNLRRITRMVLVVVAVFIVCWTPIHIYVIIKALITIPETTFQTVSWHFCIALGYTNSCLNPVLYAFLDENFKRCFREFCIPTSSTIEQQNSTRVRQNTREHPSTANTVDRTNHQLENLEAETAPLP

[10] = Displacement of [3H]U69593 from kappa opioid receptor in guinea pig brain membrane by liquid scintillation counting; assay type: cell membranes, Cavia porcellus
[11] = biological target: Kappa-type opioid receptor (Cavia porcellus, UniProt P41144); test: Displacement of [3H][Ile5,6]deltorphin 2 from delta opioid receptor in Sprague-Dawley rat brain membrane by liquid scintillation counting; assay type: cell membranes
Kappa-type opioid receptor, sequence (P41144 whole entry): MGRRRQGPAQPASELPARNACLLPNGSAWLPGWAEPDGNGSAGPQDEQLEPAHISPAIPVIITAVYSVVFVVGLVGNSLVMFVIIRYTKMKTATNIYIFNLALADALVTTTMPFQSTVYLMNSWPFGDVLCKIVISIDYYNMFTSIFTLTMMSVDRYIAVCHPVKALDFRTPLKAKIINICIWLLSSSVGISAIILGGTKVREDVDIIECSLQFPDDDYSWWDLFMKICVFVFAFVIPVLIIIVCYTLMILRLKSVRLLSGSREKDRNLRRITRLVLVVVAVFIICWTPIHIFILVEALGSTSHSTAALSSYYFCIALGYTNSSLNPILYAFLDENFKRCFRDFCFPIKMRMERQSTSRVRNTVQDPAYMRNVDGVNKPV

[12] = tested on: Rattus norvegicus; test: Antinociceptive activity in Sprague-Dawley rat inflammatory model assessed as paw withdrawal latency at 170 nmol/kg, sc administered post carrageenan challenge; assay type: functional, organism-based
Outline: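 Male Sprague-Dawley rats (250 g), unanesthetized; unilateral inflammation from 100 μL 1% carrageenan into the right hindpaw plantar surface. At 3 h post-carrageenan, compound given sc in 0.9% saline (100 μL); saline controls; 4–7 rats per group. Randall–Selitto paw pressure (blunt wedge piston, 48 g/s, 20 s cutoff) applied to the dorsal paw. Response is % change in withdrawal latency from the 3 h pre-drug value.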

SMILES	inhibition [1]	inhibition [2]	ED50 [3] [µmol/kg]	ED50 [4] [µmol/kg]	ED50 [5] [µmol/kg]	Activity [6]	ED50 [7] [µmol/kg]	fold change (FC) [8]	pKi [9]	pKi [10]	pKi [11]	Activity [12]
C=CC[N+]1(C)CC[C@]23c4c5ccc(O)c4O[C@H]2C(=O)CC[C@@]3(O)[C@H]1C5 (stereo partly drawn)	Active	Active										
CN1CC[C@]23c4c5ccc(O)c4O[C@H]2[C@@H](O)C=C[C@H]3[C@H]1C5 [MORPHINE]			6.05	7.63	13.3							
CO[C@@]12CC[C@@H](NCC(=O)O)[C@@H]3Oc4c(O)ccc5c4[C@@]31CCN(C)[C@@H]2C5			0.0508	0.029	0.0433	Active						
CO[C@@]12CC[C@H](NCC(=O)O)[C@@H]3Oc4c(O)ccc5c4[C@@]31CCN(C)[C@@H]2C5			0.137	0.0585	0.143		0.437					
CC(C)(C)OC(=O)CN[C@H]1CC[C@@]2(OCCCc3ccccc3)[C@H]3Cc4ccc(O)c5c4[C@@]2(CCN3CC2CC2)[C@H]1O5			0.365	0.348	0.363		0.427	17	8.86	8.95	8.83	
Cl.Cl.O=C(O)CN[C@@H]1CC[C@@]2(OCCCc3ccccc3)[C@H]3Cc4ccc(O)c5c4[C@@]2(CCN3CC2CC2)[C@H]1O5			1.56	0.183	0.147			41	9.70	9.46	9.19	
CN1CC[C@]23c4c5ccc(O)c4O[C@H]2[C@@H](NCC(=O)OC(C)(C)C)CC[C@@]3(OCCCc2ccccc2)[C@H]1C5			0.0635	0.0583	0.084		0.148	104	8.85	9.00	8.90	
CN1CC[C@]23c4c5ccc(O)c4O[C@@]2(C)C(=O)CC[C@@]3(OCCCc2ccccc2)[C@H]1C5										9.85	9.27	
CC(C)(C)OC(=O)CN[C@@H]1CC[C@@]2(OCCCc3ccccc3)[C@H]3Cc4ccc(O)c5c4[C@@]2(CCN3CC2CC2)[C@H]1O5			0.0338	0.0268	0.0344		0.056		9.00	9.40	8.75	
CN1CC[C@]23c4c5ccc(O)c4O[C@H]2[C@H](NCC(=O)O)CC[C@@]3(OCCCc2ccccc2)[C@H]1C5												Active
CN1CC[C@]23c4c5ccc(O)c4O[C@H]2[C@@H](NCC(=O)O)CC[C@@]3(OCCCc2ccccc2)[C@H]1C5												Active
Cl.Cl.O=C(O)CN[C@H]1CC[C@@]2(OCCCc3ccccc3)[C@H]3Cc4ccc(O)c5c4[C@@]2(CCN3CC2CC2)[C@H]1O5			1.39	0.349	0.433		0.543	17	9.57	9.48	9.19	
CN1CC[C@]23c4c5ccc(O)c4O[C@H]2[C@H](NCC(=O)OC(C)(C)C)CC[C@@]3(OCCCc2ccccc2)[C@H]1C5			0.164	0.0923	0.124		0.189	66	8.99	9.04	8.69	
